Assay outcomes (PubChem BioAssay)
Compounds with a hit are over-represented: about 3.7% of the library has one in this group of screens.
KCNK9 block: KCNK9 potassium channel inhibitors, primary screen, HEK293 cells, thallium flux; Potassium channel subfamily K member 9 (Homo sapiens), Q9NPC2; FluxOR thallium flux fluorescence; hits give low values; B-score at 10 µM; 310,000 compounds, 1.2% hits;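 active = ratio B-score over 3 SD below the library mean, with starting fluorescence within 5 SD of its mean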;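 also: negative B-score means less thallium flux so channel inhibition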
KCNQ1 pot: potentiators or activators of KCNQ1 channel, primary screen, cell-based, thallium flux, high-throughput; 310,000 compounds, 0.35% hits; AID 2648, 2010; Potassium voltage-gated channel subfamily KQT member 1 (Homo sapiens), P51787; CHO-K1 KCNQ1, thallium flux FluxOR fluorescence; hits give high values; B-score at 10 µM;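 active = fluorescence ratio B-score, a plate-corrected score, at least three library SD, with initial intensity B-score within 5 SD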
Target sequence (P51787 whole entry, looked up): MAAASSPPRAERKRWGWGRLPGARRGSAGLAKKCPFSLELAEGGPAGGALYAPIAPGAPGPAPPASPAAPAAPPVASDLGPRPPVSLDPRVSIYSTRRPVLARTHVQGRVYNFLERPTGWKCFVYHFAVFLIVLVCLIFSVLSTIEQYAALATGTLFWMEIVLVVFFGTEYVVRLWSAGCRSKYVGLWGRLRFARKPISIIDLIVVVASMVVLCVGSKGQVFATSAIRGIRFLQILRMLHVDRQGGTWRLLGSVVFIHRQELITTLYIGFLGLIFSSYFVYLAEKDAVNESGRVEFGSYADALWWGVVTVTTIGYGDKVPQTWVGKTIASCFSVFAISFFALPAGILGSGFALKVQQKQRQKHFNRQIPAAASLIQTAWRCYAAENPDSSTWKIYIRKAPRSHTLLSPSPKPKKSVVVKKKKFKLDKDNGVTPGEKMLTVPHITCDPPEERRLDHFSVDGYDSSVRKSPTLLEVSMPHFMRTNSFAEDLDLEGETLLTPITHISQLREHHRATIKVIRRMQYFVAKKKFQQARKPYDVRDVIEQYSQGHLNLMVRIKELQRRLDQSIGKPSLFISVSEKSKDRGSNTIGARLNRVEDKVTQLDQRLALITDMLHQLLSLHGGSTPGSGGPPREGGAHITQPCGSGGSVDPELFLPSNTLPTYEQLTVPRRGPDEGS
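Schedule – 37 °C overnight plating, 90-min dark dye load, 20-min compound pretreatment · System – stable KCNQ1 CHO-K1 line · Probe or stimulus – thallium- and potassium-containing depolarizing buffer · Measured by – kinetic FluxOR fluorescence, 10 s baseline plus 110 s post-stimulus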
KCNK3 inh: human KCNK3 channel inhibitors, primary screen, CHO cells, FluxOR thallium flux, B-score; FluxOR fluorescence; hits give low values; Potassium channel subfamily K member 3 (Homo sapiens), O14649; 340,000 compounds, 0.84% hits; AID 602410, 2012; B-score at 10 µM;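 active = B-score under library mean minus 4 SD, starting fluorescence ratio at most library mean plus 5 SD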;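 also: more negative B-score means stronger inhibition of thallium flux through KCNK3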
hERG rescue: hERG rescue from dofetilide block, primary screen, cell-based, CHO-hERG, FluxOR thallium flux, dofetilide IC70 | Voltage-gated inwardly rectifying potassium channel KCNH2 (Homo sapiens), Q12809 | dofetilide IC70 present | activation (rescue from dofetilide block), less the hit threshold, % at 10 µM | 310,000 compounds, 0.51% hits;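 active = activation above the mean of controls blocked by dofetilide plus 5 SD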;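 also: thallium influx through hERG after potassium depolarization seen as dye fluorescence rise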
KCNQ1 block: inhibitors of human KCNQ1 channel, primary screen, cell-based, thallium flux, high-throughput; 310,000 compounds, 1.3% hits; B-score at 10 µM; CHO-K1 KCNQ1, FluxOR thallium flux fluorescence; hits give high values; Potassium voltage-gated channel subfamily KQT member 1 (Homo sapiens), P51787;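 active = compounds whose thallium flux B-score, printed positive for inhibition, exceeds three library SD while starting fluorescence stays within three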;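 also: channel opened by potassium depolarization with thallium stimulus after 20 min compound exposure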
Kir21 inh: inhibitors of mouse Kir2.1 inward-rectifier potassium channel; Inward rectifier potassium channel 2 (Mus musculus), P35561; HEK293-Kir2.1, FluxOR thallium flux fluorescence; hits give low values; B-score at 10 µM; 310,000 compounds, 0.85% hits; AID 1672, 2009;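 active = fluorescence ratio B-score at or below minus 3 SD of library scores, with starting-brightness B-score within 2 SD, cut at about -4.2 in these data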;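 also: channel flux triggered by added potassium and thallium sulfate stimulus; B-score of peak minus minimum fluorescence over baseline after thallium stimulus; more negative B-score means stronger Kir2.1 block with less thallium influx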
A number is an active result; – = inactive; · = not tested or not shown.

SMILES	KCNK9 block	KCNQ1 pot	KCNK3 inh	hERG rescue	KCNQ1 block	Kir21 inh
COc1ccccc1N1CCN(/N=C/c2cc(Br)ccc2F)CC1	–	–	–	–	9	–
CC[C@@]1(C(=O)OC)N[C@H](CN(C)S(=O)(=O)c2ccc(C(C)(C)C)cc2)[C@@H]2C(=O)N(C)C(=O)[C@@H]21	·	·	–	·	·	·
COc1cc(Cl)c(C)cc1NC(=S)NN	–	–	–	–	–	–
NC(=O)C1CCN(C(=O)CSc2nc3ccccc3s2)CC1	–	–	–	5.6	–	–
Cc1ccc(C)c(N2CCN(CCCNC(=O)Cn3cc4c(n3)CCC(C)C4)CC2)c1 (stereo not drawn)	–	–	–	–	–	-4.7
CN(c1ccccc1)S(=O)(=O)c1ccc(C(=O)N2CCc3ccccc3C2)cc1	–	–	–	–	–	–
COC(=O)c1ccccc1NC(=O)CSc1nc(NC(=O)c2ccccc2)c2c(C)c(C)oc2n1	–	–	-10	–	–	–
NC(=O)c1ccsc1NC(=O)c1ccc(S(=O)(=O)N2CCCc3ccccc32)cc1	–	–	–	–	–	–
CC(NC(=O)CSc1ncccn1)c1ccccc1 (stereo not drawn)	–	–	–	–	–	–
COc1ccc(CN2CCC(C(=O)c3ccc(Cl)cc3)CC2)cc1	–	–	–	–	–	-9.8
COc1ccccc1-n1c(SCC(=O)NC2CCS(=O)(=O)C2)nc2cc([N+](=O)[O-])ccc21 (stereo not drawn)	–	–	–	–	–	–
COc1ccc(CN2CCN(Cc3ccc4ccccc4c3)CC2)cc1OC	–	–	–	–	–	–
CC(Oc1cccc(Cl)c1)C(=O)NCc1ccc(S(N)(=O)=O)cc1 (stereo not drawn)	–	–	–	–	–	–
COc1ccc(CC(=O)Nc2nc(C(C)(C)C)cs2)cc1	–	–	–	–	–	-8.25
CCC(C)(C)NC(=O)CCCSc1nc2ccccc2[nH]1	–	–	–	–	–	–
Cn1c(-c2ccc3c(c2)OCO3)cnc1NCc1ccc(Cl)cc1	–	–	–	–	11	-11.3
S=c1nc2[nH]c3ccccc3c2n[nH]1	·	·	–	·	·	·
O=C(COc1ccc(Br)cc1)c1ccc2c(c1)CCCC2	–	–	–	–	–	–
Nc1cc(=O)[nH]c(SCC(=O)Nc2ccccc2Sc2ccc(Cl)cc2)n1	–	–	–	–	–	–
Cn1nc(-c2ccccc2)c(CSc2ccccc2)c1Cl	-7.3	–	–	–	–	–
O=C(/C=C/c1cccc([N+](=O)[O-])c1)NCCSCc1cccc(Cl)c1	-7.7	–	–	–	–	–
CCOC(=O)c1ccccc1NC(=O)COC(=O)CSC(C)C(=O)Nc1cc(C)on1 (stereo not drawn)	–	–	–	–	–	–
CCOC(=O)c1cc(CC)sc1NC(=O)CCC(=O)O	–	–	–	–	–	–
S=c1nc[nH]c2c1cnn2-c1ccccc1	–	19	–	–	–	–
CC(NCc1cccc(OCc2ccccc2)c1)C(O)c1ccccc1 (stereo not drawn)	–	–	–	–	–	-10.5
SMILES	KCNK9 block	KCNQ1 pot	KCNK3 inh	hERG rescue	KCNQ1 block	Kir21 inh
CC(C)N1CCc2c(sc(NC(=O)c3ccc(S(=O)(=O)N4CCc5ccccc54)cc3)c2C(N)=O)C1	–	–	–	–	17	–
CCN1CCN(C(CNS(=O)(=O)c2ccc(Cl)cc2)c2cccnc2)CC1 (stereo not drawn)	–	–	–	–	–	–
Cc1cccc(C(=O)Nc2ccc(C(=O)N3CCCCC3C)cc2)c1 (stereo not drawn)	-7.6	–	–	–	–	–
CCc1cc(=O)[nH]c(SCc2ccc(C)cc2)n1	–	–	–	4.9	–	–
COc1ccc(C2CC(=O)Oc3c(C(CCN4CCCCC4)c4ccc(N(C)C)cc4)c(OC)cc(OC)c32)cc1 (stereo not drawn)	–	–	–	–	–	–
O=C(NCC1CCCO1)c1ccccc1-c1nc(-c2ccc(Cl)cc2)no1 (stereo not drawn)	–	–	–	–	6	–
O=C(O/N=C1\CCCCC1c1ccc([N+](=O)[O-])cc1[N+](=O)[O-])c1c(F)cccc1F (stereo not drawn)	–	–	–	–	–	–
O=C(Nc1cccc2ccccc12)N1CCN(c2ccc(F)cc2)CC1	–	–	–	–	–	–
COc1ccc(OC)c(C2CC(=O)N3CN(c4cccc(Cl)c4C)CSC3=C2C#N)c1 (stereo not drawn)	–	–	–	–	–	–
CCCCCn1c(N2CCN(c3cccc(Cl)c3)CC2)nc2c1c(=O)[nH]c(=O)n2C	-7.3	–	–	–	–	–
COc1ccc(Cl)cc1NC(=O)CN(C)C(=O)Cc1ccc2c(c1)CCC2	–	–	–	–	–	-4.8
Cc1ccc(NC(=O)C(=O)NNC(=O)c2ccccc2C)cc1Cl	–	41	–	46	–	–
COc1cccc(CNc2cc(CSc3ccc(Cl)cc3)nc(C)n2)c1	–	–	–	–	–	-7.7
Cc1ccc(CNc2ncc(-c3ccc4c(c3)OCO4)n2C)cc1	–	–	–	–	–	-10
Fc1ccccc1OCCCn1ccnc1	–	–	–	–	–	–
Cc1ccc(S(=O)(=O)N2CCOCC2)cc1NC(=O)COC(=O)c1cccnc1Cl	–	–	–	35	–	–
O=C(CCCNC(=O)c1ccc(Cl)cc1)OCc1cccc(Br)c1	–	–	–	–	–	–
COc1ccc(C(CCNCc2ccc(OC(C)C)cc2)C(C)C)cc1 (stereo not drawn)	–	–	–	–	–	-4.47
COC(=O)c1sc(S(=O)(=O)NCc2ccccc2)c(C(=O)OC)c1C	–	–	–	–	–	-5.2
O=C(Cc1ccccc1)NS(=O)(=O)c1ccc(N=NN2CCOCC2)cc1	–	–	–	–	–	–
COc1ccc(CNCCC(c2ccc(OC)cc2)c2ccccc2OC)cc1 (stereo not drawn)	–	–	–	–	–	-10.8
CCCN(CCC)S(=O)(=O)c1ccc(C(=O)OCCN2C(=O)c3cccc4c(N5CCOCC5)ccc(c34)C2=O)cc1	–	–	–	–	10	–
O=C(COC(=O)c1cccc(S(=O)(=O)N2CCOCC2)c1)NCCc1ccccc1	–	–	–	–	–	–
COc1ccc(CNCCC(c2ccc(F)cc2)c2ccc(OC)cc2)cc1 (stereo not drawn)	–	–	–	–	7	-8.9
Cc1cccc(C(=O)NC(=S)N2CCc3ccccc3C2)c1	–	13	–	21	–	–
CS(=O)(=O)Nc1ccccc1C(=O)NCCSc1ccc(Cl)cc1	–	–	–	–	–	–
